According to ChEMBL document CHEMBL3804769, “Antibacterial Diamines Targeting Bacterial Membranes” (J Med Chem, 2016):
The source made the active and inactive calls. The calls are words filed in the database; no cut-off is given here.

What was measured:
Pseudomonas aeruginosa [1] = test: Antibiofilm activity against Pseudomonas aeruginosa PAO1 ATCC 47085 assessed as dispersal of formed biofilm after 24 hrs by crystal violet staining-based spectrophotometry; assay type: functional, organism-based
Summary of the method: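 Biofilms first grown 24 h on peg lids without compound, then washed. Pegs transferred into serially diluted compound in 10% LB-PBS and incubated a further 24 h at 37 °C. Remaining biofilm stained with crystal violet, eluted in ethanol and read at 600 nm. 300 μM EDTA as positive control for dispersal.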

[2] = Selectivity index, ratio of CC50 for HEK293T/17 cells to MIC99 for Escherichia coli ANS1
Summary of the method: (§1)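 CC50: HEK293T/17 or A549 cells seeded at 10⁴ per well in DMEM with 10% FBS at 37 °C, 5% CO2. After 24 h, wells PBS-washed and serially diluted compound applied for 48 h, with viability read by MTS and CC50 taken by nonlinear regression. MIC99 by CLSI broth microdilution, overnight at 37 °C without shaking, from three independent tests. SI = CC50/MIC99.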

Pseudomonas aeruginosa [3] = test: Bactericidal activity against Pseudomonas aeruginosa PAO1 ATCC 47085 in stationary-phase assessed as reduction in bacterial burden at 4 times MIC99 after 4 hrs by time-kill assay; assay type: functional, organism-based
Summary of the method: (§2)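 Overnight cultures washed and resuspended in PBS, then diluted 100-fold into LB (exponential-phase model) or into 1% PBS (stationary-phase model). Test agent added at 4× MIC99. Incubated at 37 °C with shaking at 200 rpm. CFU counted on LB agar at 0, 2, 4 and 6 h.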

Caenorhabditis elegans [4] = test: Toxicity in adult L4/juvenile L1 stages of Caenorhabditis elegans N2 assessed as effect on locomotion at 64 ug/ml incubated for 96 hrs measured every 12 hrs; assay type: organism-based; settings: in vivo
Pseudomonas aeruginosa [5] = test: Bactericidal activity against Pseudomonas aeruginosa PAO1 ATCC 47085 in exponential-phase assessed as reduction in bacterial burden at 4 times MIC99 upto 6 hrs by time-kill assay; assay type: functional; summary of the method: as §2
Staphylococcus aureus [6] = test: Antibacterial activity against Staphylococcus aureus RN4220 ATCC 35556 at 0.5 times MIC99 after 24 hrs by checkerboard assay in presence of norfloxacin; assay type: functional
Summary of the method: (§3)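 Checkerboard assay: compound serially diluted along one axis of a 96-well plate and antibiotic along the other, in LB. Each well inoculated with 2 × 10⁴ CFU and incubated 24 h at 37 °C. ΣFIC = FIC A + FIC B, where each FIC is the combination MIC99 divided by the MIC99 of that drug alone.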

[7] = Selectivity index, ratio of CC50 for HEK293T/17 cells to MIC99 for methicillin-resistant Staphylococcus aureus clinical isolate
Staphylococcus aureus [8] = test: Antibacterial activity against methicillin-resistant Staphylococcus aureus clinical isolate at MIC99 after 12 hrs by microbroth dilution method in presence of 10% fetal bovine serum; assay type: functional, organism-based
Summary of the method: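 Broth microdilution MIC99 run with 10% fetal bovine serum in the medium, after 12 h preincubation of compound with the serum. Plates incubated overnight at 37 °C without shaking. MIC99 taken as the lowest concentration giving complete growth inhibition.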

[9] = Selectivity index, ratio of CC50 for human A549 cells to MIC99 for Escherichia coli ANS1; summary of the method: as §1
Pseudomonas aeruginosa [10] = test: Potentiation of kanamycin-induced antibacterial activity against Pseudomonas aeruginosa PAO1 ATCC 47085 assessed as kanamycin MIC at 0.5 times MIC99 after 24 hrs by checkerboard assay (reference value: 64 ug/ml); assay type: functional; settings: PAO1 ATCC 47085, 24 h; summary of the method: as §3
[11] = Selectivity index, ratio of CC50 for HEK293T/17 cells to MIC99 for Pseudomonas aeruginosa PAO1 ATCC 47085; assay type: toxicity, cell-based; settings: human, read-out: Selectivity Index; summary of the method: as §1
Staphylococcus aureus [12] = test: Antibacterial activity against Staphylococcus aureus RN4220 ATCC 35556 in early exponential-phase assessed as lysis of cells at 2 times MIC99 after 30 to 60 mins by transmission electron microscopy; assay type: functional, organism-based
Summary of the method: (§4)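 Cells grown in LB to early exponential phase (OD600 ~0.4). Exposed to 2× MIC99 for 15–60 min, washed twice in phosphate buffer, fixed in 2.5% glutaraldehyde, then imaged by transmission electron microscopy.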

Staphylococcus aureus [13] = test: Potentiation of kanamycin-induced antibacterial activity against Staphylococcus aureus RN4220 ATCC 35556 assessed as kanamycin MIC at 0.5 times MIC99 after 24 hrs by checkerboard assay (reference value: 16 ug/ml); assay type: functional; settings: RN4220 ATCC 35556, 24 h; summary of the method: as §3
Pseudomonas aeruginosa [14] = test: Antibacterial activity against Pseudomonas aeruginosa PAO1 ATCC 47085 at 0.5 times MIC99 after 24 hrs by checkerboard assay in presence of norfloxacin; assay type: functional; summary of the method: as §3
Pseudomonas aeruginosa [15] = test: Antibacterial activity against Pseudomonas aeruginosa PAO1 ATCC 47085 at 0.5 times MIC99 after 24 hrs by checkerboard assay in presence of ampicillin; assay type: functional; summary of the method: as §3
Staphylococcus aureus [16] = test: Antibacterial activity against Staphylococcus aureus RN4220 ATCC 35556 in exponential-phase assessed as cytoplasmic membrane depolarization at 1 to 4 times MIC99 by fluorescent probe DiSC3-5 based fluorophotometric analysis; assay type: functional, organism-based
Summary of the method: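 Log-phase cells (OD600 ~0.7) washed and resuspended to OD600 0.05 in 5 mM HEPES pH 7.2 with 5 mM glucose and 100 mM KCl. Loaded with 0.4 μM DiSC3-5 in the dark until fluorescence fell stably by about 90%. Compound added at 4× or 1× MIC99 and fluorescence recorded continuously at 25 °C (ex 622/em 670 nm). 2,4-Dinitrophenol as positive control. Three independent experiments.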

Staphylococcus aureus [17] = test: Bactericidal activity against Staphylococcus aureus RN4220 ATCC 35556 in stationary-phase assessed as reduction in bacterial burden at 4 times MIC99 after 2 to 6 hrs by time-kill assay; assay type: functional, organism-based; summary of the method: as §2
Caenorhabditis elegans [18] = test: Toxicity in adult L4/juvenile L1 stages of Caenorhabditis elegans N2 assessed as effect on egg development at 64 ug/ml incubated for 96 hrs measured every 12 hrs; assay type: organism-based; settings: in vivo
Summary of the method: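 C. elegans N2 maintained on NGM agar at 22 °C. Compound mixed into molten NGM agar at 64 μg/mL. L4 adults, L1 juveniles and synchronized eggs transferred onto test plates and kept 96 h at 22 °C. Checked every 12 h for death, development and egg production. Gentamicin and […] as controls.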

[19] = Selectivity index, ratio of CC50 for human A549 cells to MIC99 for Staphylococcus aureus RN4220 ATCC 35556; assay type: toxicity, cell-based; settings: read-out: Selectivity Index; summary of the method: as §1
Pseudomonas aeruginosa [20] = test: Bactericidal activity against Pseudomonas aeruginosa PAO1 ATCC 47085 assessed as reduction in bacterial burden at 4 times MIC99; assay type: functional
Staphylococcus aureus [21] = test: Antibacterial activity against Staphylococcus aureus RN4220 ATCC 35556 in early exponential-phase assessed as numerous spherical double layered mesosome like structures at 2 times MIC99 after 30 to 60 mins by transmission electron microscopy; assay type: functional, organism-based; summary of the method: as §4
Pseudomonas aeruginosa [22] = test: Antibiofilm activity against Pseudomonas aeruginosa PAO1 ATCC 47085 at 64 ug/ml after 24 hrs by crystal violet staining-based spectrophotometry; assay type: functional, organism-based
Summary of the method: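 PAO1 grown 2 h in LB at 37 °C with shaking, then diluted 1:1000 in 10% LB-PBS to 3 × 10⁵ CFU/mL and mixed with serially diluted compound. Biofilms grown on peg lids 24 h at 37 °C, static. Pegs washed, stained with 0.1% crystal violet for 15 min, dye eluted in 95% ethanol and read at 600 nm. Control was 10% LB-PBS.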

Cl.Cl.S=C(NCCCNCCCCCNCCCNC(=S)NCC(c1ccccc1)c1ccccc1)NCC(c1ccccc1)c1ccccc1
Activity (Pseudomonas aeruginosa [1]): Active | Selectivity Index [2]: 16 | Activity (Pseudomonas aeruginosa [3]): Active | Activity (Caenorhabditis elegans [4]): Non-toxic | Activity (Pseudomonas aeruginosa [5]): 4 deltalog10CFU/ml | fractional inhibitory concentration index (FICI) (Staphylococcus aureus [6]): 0.75 | Selectivity Index [7]: 32 | Activity (Staphylococcus aureus [8]): Active | Selectivity Index [9]: 32 | MIC99 (Pseudomonas aeruginosa [10]): 8 µg/mL | selectivity ratio [11]: 4 | Activity (Staphylococcus aureus [12]): Active | MIC99 (Staphylococcus aureus [13]): 2 µg/mL | fractional inhibitory concentration index (FICI) (Pseudomonas aeruginosa [14]): 0.75 | fractional inhibitory concentration index (FICI) (Pseudomonas aeruginosa [15]): 2 | Activity (Staphylococcus aureus [16]): Active | Activity (Staphylococcus aureus [17]): Active | Activity (Caenorhabditis elegans [18]): Non-toxic | selectivity ratio [19]: 32 | Activity (Pseudomonas aeruginosa [20]): >2 deltalog10CFU/ml | Activity (Staphylococcus aureus [21]): Active | Activity (Pseudomonas aeruginosa [22]): Active
